Test results taken from ChEMBL document CHEMBL4177559, “Design, Synthesis, and Evaluation of a Series of Novel Benzocyclobutene Derivatives as General Anesthetics” (J Med Chem, 2017).

Assays:
[1] = Clearance in Sprague-Dawley rat at 1 mg/kg, iv administered as single dose; assay type: ADME, organism-based; conditions: in vivo
Mus musculus [2] = assay: Anesthetic activity in iv dosed ICR mouse assessed as anesthetic duration time by measuring loss of righting reflex administered as single bolus dose; assay type: functional
In short: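 Fasted ICR mice (18−22 g, 10 per group) received a single ~10 s lateral tail-vein bolus in 5% DMSO/5−10% Solutol HS-15/saline. Duration was the time from dosing to recovery of righting reflex, recorded at the dose giving 100% loss of righting reflex.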

Mus musculus [3] = assay: Anesthetic activity in iv dosed ICR mouse assessed as onset time for loss of righting reflex administered as single bolus dose; assay type: functional
In short: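 ICR mice (fasted, 18−22 g, 10 per dose group, 7−9 groups) got one tail-vein iv bolus (~10 s) in 5% DMSO/5−10% Solutol HS-15/85−90% saline. Onset was the time from dosing to loss of righting reflex.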

Mus musculus [4] = assay: Anesthetic activity in iv dosed ICR mouse assessed as dose required to produce anesthesia administered as single bolus dose; assay type: functional
In short: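 Fasted ICR mice (18−22 g, male and female) were randomised into 7−9 dose groups of 10 each. Each received one intravenous bolus over about 10 s in the lateral tail vein. Vehicle was 5% DMSO, 5−10% Solutol HS-15 and 85−90% saline. The endpoint was loss of righting reflex, and ED50 was derived by nonlinear fitting of dose–response.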

[5] = Therapeutic index, ratio of LD50 for toxicity in ICR mouse to ED50 for anesthetic effect in ICR mouse; assay type: organism-based; conditions: in vivo, read-out: Ratio LD50/ED50
In short: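 Fasted ICR mice (18−22 g, male and female), 7−9 dose groups of 10, given a single ~10 s iv bolus into the lateral tail vein in 5% DMSO, 5−10% Solutol HS-15, 85−90% saline. Loss of righting reflex scored; ED50 and LD50 derived by nonlinear fitting; TI = LD50/ED50.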

[6] = AUC in Sprague-Dawley rat at 1 mg/kg, iv administered as single dose; assay type: ADME, organism-based; conditions: in vivo
Rattus norvegicus = assay: Cmax in Sprague-Dawley rat at 1 mg/kg, iv administered as single dose; assay type: ADME, organism-based; set-up: dose 1 mg/kg, route intravenous; conditions: in vivo

Compound	clearance [1]	Time (Mus musculus [2])	Time (Mus musculus [3])	ED50 (Mus musculus [4])	selectivity ratio [5]	AUC [6]	Cmax (Rattus norvegicus)
CC(C)c1ccc2c(c1O)[C@H](C)C2	77 mL/min/kg	–	–	–	–	–	–
CC(C)c1ccc2c(c1O)[C@@H](C)C2	67 mL/min/kg	–	–	–	–	–	–
CC(C)c1ccc2c(c1O)C(C)(N=[N+]=[N-])C2 (racemic)	–	381.7 s	<10 s	9.4 mg/kg	5.9	–	–
CC(C)c1cccc(C(C)C)c1O [PROPOFOL]	–	303.2 s	<10 s	–	2.7	77 ng·h/mL	384 ng/mL
